These entries were drawn from the full list.
Apaf1 activ: human Apaf-1 activation | O14727 | Apaf-1 apoptosome caspase-3 activation, DEVD-Rh110 fluorescence; stronger effect = lower value | activity change, negative = activation, % at 20 µM | actives 0.31% (n = 330,000) | AID 489031;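 active = activity change at or below -40% at 20 µM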
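Assay system – biochemical Apaf-1 apoptosome reconstitution · Medium – 20 mM HEPES buffer, pH 7.5, containing CHAPS and BSA · Incubation – 30 min preincubation, 50 min reaction, room temperature · Measured by – Caspase-3-released Rh110 fluorescence, 540 nm emission, 480 nm excitation · Read-out – Caspase-3 cleavage activity downstream of Apaf-1 activation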
Rh110 interf act: counter-screen for Apaf-1 activators: fluorescence interference | shares compounds with Apaf1 activ | Rh110 fluorescence interference, quenched caspase reaction, Ex480/Em540 | fluorescence interference (activity change), % at 20 µM, hits read low | 980 tested, under 10 active | AID 504616;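 active = mean activity change at or below -40% when tested at 20 µM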
Apaf-1 act conf: Apaf-1 (human) activation, single-dose confirmed. actives 5% (n = 980). activity change, negative = activation, % at 20 µM. shares compounds with Apaf1 activ. reconstituted apoptosome caspase-3 activity, DEVD-Rh110 fluorescence; stronger effect = lower value;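 active = mean activity change at or below -40%, meaning activation of 40% or more, at 20 µM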
Fluor interf act: Apaf-1 activator counter-screen fluorescence artifact. shares compounds with Apaf1 activ. fluorescence interference counterscreen, Apaf-1 activator assay. EC50, µM. 55 tested, under 10 active. AID 588592; call rule not given here
The depositor's hits bear a star.

SMILES | Apaf1 activ | others
Cc1cc(N2CCCCC2)nc(N2CCOCC2)n1 | -57* | Rh110 interf act=6;Apaf-1 act conf=10
Cc1ccc(Oc2nsnc2N2CCOCC2)cc1 | -106* | Rh110 interf act=4;Apaf-1 act conf=13
COc1cc([N+](=O)[O-])ccc1NC(=O)NNC(=O)c1sccc1C | -60* | Rh110 interf act=8;Apaf-1 act conf=12
COc1ccc(CC(=O)N(Cc2ccccc2)c2ccc(C)cc2)cc1S(=O)(=O)N1CCOCC1 | 43
Cc1c(/C(O)=C2/C(=O)C(=O)N(CCN3CCOCC3)C2c2cccs2)cnn1-c1ccccc1 (stereo not given) | -424* | Rh110 interf act=17;Apaf-1 act conf=16
COc1ccc(-n2nc3c(N4CCC(C(=O)NCc5ccccc5C)CC4)nnc(C)c3c2C)cc1 | 59
CCN(CC)CCn1c(SCC(=O)Nc2ccc3c(c2)CCC3)nc2ccccc2c1=O | 51
CCCCc1ccc(Nc2nc(CCC)cc(=O)[nH]2)cc1 | 40
COc1cccc(-c2sc3cc(OC)c(OC)cc3c2-c2ccc(OCCN3CCCCC3)cc2)c1 | 66
COC(=O)C1=C(C)NC(C)=C(C(=O)OC(C)C)C1c1cccc2nonc12 (stereo not given) | -207* | Rh110 interf act=1;Apaf-1 act conf=8
N#CCCn1[nH]c(-c2ccccc2)cc1=O | 72
O=C(NC1=C(NC2CCS(=O)(=O)C2)C(=O)c2ccccc2C1=O)c1ccccc1 (stereo not given) | 88
O=C1c2ccccc2C(=O)C1(O)O | 68
CN1CCc2cccc3c2[C@@H]1Cc1ccc(O)c(O)c1-3 | 50
C=CCNC(=O)CN(c1cccc(Br)c1)S(C)(=O)=O | -56* | Rh110 interf act=2;Apaf-1 act conf=7
Cc1ccc2cc(C(c3nnnn3Cc3ccccc3)N3CCc4ccccc43)c(=O)[nH]c2c1 (stereo not given) | 43
CCN(CC(=O)NCc1cccs1)C(=O)C1CC(=O)N(c2ccc(OC)cc2OC)C1 (stereo not given) | 51
C=CCn1c(N)c(C(=O)OC(C)(C)C)c2nc3ccccc3nc21 | 67
N#Cc1ccccc1NC(=O)CN1CCN(Cc2ccccc2)CC1 | -42* | Rh110 interf act=19;Apaf-1 act conf=11
COc1cc(-c2ccc(Nc3ccccc3C(=O)O)c(OC)c2)ccc1Nc1ccccc1C(=O)O | 48
Cc1cc2c(N)cccc2nn1 | 97
COc1cccc(CNc2cccc3cccnc23)c1O | 71
Cc1cccc(C)c1NC(=O)CSc1nnc(-c2ccco2)c(-c2ccco2)n1 | 42
C#CCOCCOCCOCCNc1nc(N2CCN(C(=O)CCCCCCCCCCNC(=O)[C@H](CCCCN)n3cc(CCO)nn3)CC2)nc(N2CCN(C(=O)CCCCCCCCCCNC(=O)[C@H](CCCCN)n3cc(CCCC(=O)O)nn3)CC2)n1 | 59
CCc1cc2c(SCC(=O)N3CC(=O)Nc4ccccc43)ncnc2s1 | 55
SMILES | Apaf1 activ | others
COc1ccc(N2CCCn3c2nc2c3c(=O)n(Cc3ccc(C)cc3)c(=O)n2C)c(OC)c1 | -100* | Rh110 interf act=8;Apaf-1 act conf=21
OCCNC(=S)Nc1ccc2nsnc2c1 | 97
O=C1C(Cl)=C(NCCCO)C(=O)c2ccccc21 | 45
CN(C)CCCN(C(=O)c1ccc(S(=O)(=O)N2CCCCC2)cc1)c1nc2cc3c(cc2s1)OCO3 | 42
C=C(C)C(=O)Nc1cccc(C2=NOC3(C2)C[C@@H](C(N)=O)N(C(=O)/C=C/C=C/C)C3)c1 (stereo not given in full) | -326* | Rh110 interf act=-3;Apaf-1 act conf=-129*;Fluor interf act=>100
CCC[C@@H](CN1CCC[C@H]1CN1C(N)=NC[C@@H]1Cc1ccccc1)N1C[C@@H](Cc2ccccc2)N(CCCC2CCCC2)C1=N | 70
Cn1nc(-c2ccc(Cl)cc2)c2cc(C(=O)NCCCN3CCCC3)sc21 | 49
COc1ccccc1CNS(=O)(=O)c1ccc(-c2cc(C)no2)cc1 | 45
O=C(Oc1ccc[nH]c1=O)c1cc([N+](=O)[O-])cc([N+](=O)[O-])c1 | 93
CCCCc1oc2ccccc2c1C(=O)c1cc(I)c(OCCN(CC)CC)c(I)c1 | 53
CCOc1cc(CNc2ccc(N(C)C)cc2)cc(Br)c1OCC(=O)NC(C)(C)C | 44
CCc1ccc(NC(=O)[C@H](Cc2c[nH]c3ccccc23)NC(=O)[C@@H]2Cc3ccccc3CN2)cc1 | 41
CN(C)CCCNS(=O)(=O)c1ccc(N2CCC(c3ccc(Cl)cc3)=N2)cc1 | 73

Screens deposited in PubChem by Sanford-Burnham Center for Chemical Genomics.
